{
  "source": "paper PMC12371875",
  "about": "(Journal of Agricultural and Food Chemistry, 2025)",
  "key": {"rat intestinal maltase": {"system": "rat intestinal maltase", "experiment": "Kinetic study of α-glucosidase inhibition", "type": "biochemical", "outline": "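Rat intestinal α-glucosidase with test compound in phosphate buffer pH 6.9. Maltose was varied over 2–10 mM, with and without inhibitor, and the mixture was incubated at 37 °C for 10 min. […] Inhibition type came from Lineweaver–Burk plots. Ki and Ki′ came from secondary plots of slopes and intercepts versus inhibitor concentration.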"}, "rat intestinal sucrase": {"biological_target": "rat intestinal sucrase (Rattus norvegicus, UniProt P23739)", "sequence (P23739 whole entry)": "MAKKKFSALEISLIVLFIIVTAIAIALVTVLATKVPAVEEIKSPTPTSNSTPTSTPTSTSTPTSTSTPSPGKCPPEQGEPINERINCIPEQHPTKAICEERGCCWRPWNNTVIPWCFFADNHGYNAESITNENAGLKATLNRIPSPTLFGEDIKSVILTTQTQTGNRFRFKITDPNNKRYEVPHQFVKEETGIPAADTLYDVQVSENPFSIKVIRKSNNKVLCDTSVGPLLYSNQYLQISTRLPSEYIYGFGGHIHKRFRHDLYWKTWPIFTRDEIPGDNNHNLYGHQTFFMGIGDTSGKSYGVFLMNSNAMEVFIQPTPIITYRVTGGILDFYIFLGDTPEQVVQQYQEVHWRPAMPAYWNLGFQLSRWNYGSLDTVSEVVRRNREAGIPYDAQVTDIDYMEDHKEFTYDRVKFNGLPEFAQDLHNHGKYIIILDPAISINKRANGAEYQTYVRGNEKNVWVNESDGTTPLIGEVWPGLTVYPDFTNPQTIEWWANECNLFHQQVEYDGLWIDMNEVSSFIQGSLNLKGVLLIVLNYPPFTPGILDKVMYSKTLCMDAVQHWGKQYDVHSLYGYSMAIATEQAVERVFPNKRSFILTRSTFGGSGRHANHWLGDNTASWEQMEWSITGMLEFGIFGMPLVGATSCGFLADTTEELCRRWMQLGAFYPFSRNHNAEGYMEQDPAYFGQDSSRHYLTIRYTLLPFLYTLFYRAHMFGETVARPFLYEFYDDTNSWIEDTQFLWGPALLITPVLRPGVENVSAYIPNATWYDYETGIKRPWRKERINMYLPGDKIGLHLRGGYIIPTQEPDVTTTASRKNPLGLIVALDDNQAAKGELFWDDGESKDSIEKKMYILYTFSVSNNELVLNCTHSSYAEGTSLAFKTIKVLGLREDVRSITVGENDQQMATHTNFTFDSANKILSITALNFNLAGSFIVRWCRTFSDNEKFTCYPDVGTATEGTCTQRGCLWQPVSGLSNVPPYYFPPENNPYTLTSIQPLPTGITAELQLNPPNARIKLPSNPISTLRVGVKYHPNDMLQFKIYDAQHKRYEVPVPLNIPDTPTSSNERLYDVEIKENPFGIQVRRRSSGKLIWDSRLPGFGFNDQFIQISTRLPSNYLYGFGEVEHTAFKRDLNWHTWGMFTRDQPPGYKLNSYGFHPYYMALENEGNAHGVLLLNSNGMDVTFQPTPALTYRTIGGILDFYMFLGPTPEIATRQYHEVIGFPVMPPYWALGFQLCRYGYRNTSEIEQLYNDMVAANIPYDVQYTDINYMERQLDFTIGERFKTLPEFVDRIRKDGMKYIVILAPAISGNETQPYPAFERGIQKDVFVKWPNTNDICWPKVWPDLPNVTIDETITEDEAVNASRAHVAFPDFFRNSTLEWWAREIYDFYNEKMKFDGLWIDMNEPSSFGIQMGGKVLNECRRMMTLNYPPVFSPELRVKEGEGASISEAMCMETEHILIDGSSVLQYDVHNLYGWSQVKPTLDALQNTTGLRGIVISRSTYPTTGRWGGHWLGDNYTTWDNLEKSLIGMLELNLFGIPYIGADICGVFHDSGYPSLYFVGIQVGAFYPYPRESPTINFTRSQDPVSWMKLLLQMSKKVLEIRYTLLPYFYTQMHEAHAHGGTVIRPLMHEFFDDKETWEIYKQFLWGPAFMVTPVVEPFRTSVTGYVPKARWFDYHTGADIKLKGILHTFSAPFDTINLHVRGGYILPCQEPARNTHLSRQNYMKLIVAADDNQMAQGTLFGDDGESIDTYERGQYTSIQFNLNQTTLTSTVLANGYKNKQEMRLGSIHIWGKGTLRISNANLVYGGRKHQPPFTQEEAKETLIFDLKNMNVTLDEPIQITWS", "experiment": "Kinetic study of α-glucosidase inhibition", "type": "biochemical", "outline": "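Test compound in phosphate buffer pH 6.9 with rat intestinal α-glucosidase. Sucrose was varied over 20–100 mM, with and without inhibitor, and incubated at 37 °C for 40 min. […] Lineweaver–Burk plots gave the inhibition type. Secondary plots of slopes and intercepts against inhibitor concentration gave Ki and Ki′.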"}, "yeast α-glucosidase": {"biological_target": "yeast α-glucosidase", "settings": "ref Suttithumsatid and co-workers, 2022; cited from earlier work"}, "[1]": {"settings": "dissociation constant of ESI complex, secondary plots"}},
  "data": [
    {"smiles": "CCCCCc1cc(O)c2c(c1)OC(C)(C)c1ccc(C)cc1-2", "note": "[Compound 15, cannabinol]", "values": [
      {"measurement": "Inhibition type, maltase", "setting": "rat intestinal maltase; Lineweaver–Burk plots, maltose 2–10 mM", "value": "Uncompetitive"},
      {"measurement": "Ki′, maltase", "setting": "rat intestinal maltase; [1]", "value": 196.4, "unit": "µM"},
      {"measurement": "Inhibition type, sucrase", "setting": "rat intestinal sucrase; Lineweaver–Burk plots, sucrose 20–100 mM", "value": "Uncompetitive"},
      {"measurement": "Ki′, sucrase", "setting": "rat intestinal sucrase; [1]", "value": 434.8, "unit": "µM"}
    ]},
    {"smiles": "C=C(C)[C@@H]1CCC(C)=C[C@H]1c1c(O)cc(CCCCC)cc1O", "note": "[CBD]", "values": [
      {"measurement": "IC50, yeast α-glucosidase inhibition", "setting": "yeast α-glucosidase", "value": 5.5, "unit": "µg/mL"}
    ]}
  ]
}
